In ChEMBL document CHEMBL5712883, “RNA polymerase II stalling promotes nucleosome occlusion and pTEFb recruitment to drive immortalization by Epstein-Barr virus” (PLoS Pathog, 2011):
Active and inactive are the calls of the source. No cut-off for these calls is given here.

Tests used:
Type in all cases: cell-based
[1] = target: T1, CDK9/cyclin T1 (Homo sapiens) (UniProt O60563+P50750); assay: Inhibition of CDK9/Cyclin T1 in human Mutu-3 cells assessed as decrease in Cp-initiated EBNA 2 transcription at 25 to 50 uM incubated for 24 hrs by Q-PCR analysis; conditions: dose 25-50 µM
Summary of the method: (§1)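 Mutu III cells seeded at 5×10^5 cells/ml and given DRB or flavopiridol at the stated concentrations, with DMSO as control, for 24 hrs. cDNA was made from 10^5 cells with a cells-to-Ct SYBR kit. Q-PCR used cDNA-specific EBNA 2, EBNA 1 (YUK) or LMP1 primers, with actin as endogenous control, and was analysed by relative quantification (ddCt) against 24 hr control samples.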

[2] = target: T1, CDK9/cyclin T1 (Homo sapiens); assay: Inhibition of CDK9/Cyclin T1 in human Mutu-3 cells assessed as decrease in Cp-initiated EBNA 1 transcription at 25 to 50 uM incubated for 24 hrs by Q-PCR analysis; conditions: dose 25-50 µM; summary of the method: as §1
[3] = target: T1, CDK9/cyclin T1 (Homo sapiens); assay: Inhibition of CDK9/Cyclin T1 in human Mutu-3 cells assessed as decrease in Cp-initiated LMP1 transcription at 25 to 50 uM incubated for 24 hrs by Q-PCR analysis; conditions: dose 25-50 µM; summary of the method: as §1
[4] = target: T1, CDK9/cyclin T1 (Homo sapiens); assay: Inhibition of CDK9/Cyclin T1 in human Mutu-3 cells assessed as reduction in RNA pol II C-terminal domain phosphorylation on serine 5 at -208 distal EBV genome region at 500 nM incubated for 2 hrs by CHIP assay
[5] = target: T1, CDK9/cyclin T1 (Homo sapiens); assay: Inhibition of CDK9/Cyclin T1 in human Mutu-3 cells assessed as reduction in RNA pol II C-terminal domain phosphorylation on serine 5 at +48 distal EBV genome region at 500 nM incubated for 2 hrs by CHIP assay
[6] = target: T1, CDK9/cyclin T1 (Homo sapiens); assay: Inhibition of CDK9/Cyclin T1 in human Mutu-3 cells assessed as reduction in RNA pol II C-terminal domain phosphorylation on serine 5 at +295 distal EBV genome region at 500 nM incubated for 2 hrs by CHIP assay
[7] = target: T1, CDK9/cyclin T1 (Homo sapiens); assay: Inhibition of CDK9/Cyclin T1 in human Mutu-3 cells assessed as reduction in RNA pol II C-terminal domain phosphorylation on serine 5 at W repeat EBV genome region at 500 nM incubated for 2 hrs by CHIP assay
[8] = target: T1, CDK9/cyclin T1 (Homo sapiens); assay: Inhibition of CDK9/Cyclin T1 in human Mutu-3 cells assessed as reduction in RNA pol II C-terminal domain phosphorylation on serine 5 at +30896 distal EBV genome region at 500 nM incubated for 2 hrs by CHIP assay
[9] = target: T1, CDK9/cyclin T1 (Homo sapiens); assay: Inhibition of CDK9/Cyclin T1 in human Mutu-3 cells assessed as reduction in RNA pol II C-terminal domain phosphorylation on serine 5 at +38667 distal EBV genome region at 500 nM incubated for 2 hrs by CHIP assay
[10] = target: T1, CDK9/cyclin T1 (Homo sapiens); assay: Inhibition of CDK9/Cyclin T1 in human Mutu-3 cells assessed as reduction in RNA pol II C-terminal domain phosphorylation on serine 5 at +38828 distal EBV genome region at 500 nM incubated for 2 hrs by CHIP assay
[11] = target: T1, CDK9/cyclin T1 (Homo sapiens); assay: Inhibition of CDK9/Cyclin T1 in human B cell transfected with EBV assessed as reduction in RNA pol II C-terminal domain phosphorylation on serine 5 at -208 distal EBV genome region at 500 nM incubated for 2 hrs in presence of beta-estradiol by CHIP assay
[12] = target: T1, CDK9/cyclin T1 (Homo sapiens); assay: Inhibition of CDK9/Cyclin T1 in human B cell transfected with EBV assessed as reduction in RNA pol II C-terminal domain phosphorylation on serine 5 at +48 distal EBV genome region at 500 nM incubated for 2 hrs in presence of beta-estradiol by CHIP assay
[13] = target: T1, CDK9/cyclin T1 (Homo sapiens); assay: Inhibition of CDK9/Cyclin T1 in human B cell transfected with EBV assessed as reduction in RNA pol II C-terminal domain phosphorylation on serine 5 at +295 distal EBV genome region at 500 nM incubated for 2 hrs in presence of beta-estradiol by CHIP assay
[14] = target: T1, CDK9/cyclin T1 (Homo sapiens); assay: Inhibition of CDK9/Cyclin T1 in human B cell transfected with EBV assessed as reduction in RNA pol II C-terminal domain phosphorylation on serine 5 at +30896 distal EBV genome region at 500 nM incubated for 2 hrs in presence of beta-estradiol by CHIP assay
[15] = target: T1, CDK9/cyclin T1 (Homo sapiens); assay: Inhibition of CDK9/Cyclin T1 in human B cell transfected with EBV assessed as reduction in RNA pol II C-terminal domain phosphorylation on serine 5 at +40493 distal EBV genome region at 500 nM incubated for 2 hrs in presence of beta-estradiol by CHIP assay
[16] = target: T1, CDK9/cyclin T1 (Homo sapiens); assay: Inhibition of CDK9/Cyclin T1 in human B cell transfected with EBV assessed as reduction in RNA pol II C-terminal domain phosphorylation on serine 5 at +50024 distal EBV genome region at 500 nM incubated for 2 hrs in presence of beta-estradiol by CHIP assay
[17] = target: T1, CDK9/cyclin T1 (Homo sapiens); assay: Inhibition of CDK9/Cyclin T1 in human B cell transfected with EBV assessed as reduction in RNA pol II C-terminal domain phosphorylation on serine 5 at +59014 distal EBV genome region at 500 nM incubated for 2 hrs in presence of beta-estradiol by CHIP assay
[18] = target: T1, CDK9/cyclin T1 (Homo sapiens); assay: Inhibition of CDK9/Cyclin T1 in human B cell transfected with EBV assessed as reduction in RNA pol II C-terminal domain phosphorylation on serine 5 at +75615 distal EBV genome region at 500 nM incubated for 2 hrs in presence of beta-estradiol by CHIP assay
[19] = target: T1, CDK9/cyclin T1 (Homo sapiens); assay: Inhibition of CDK9/Cyclin T1 in human Mutu-3 cells assessed as effect on cp-pre-initiation complex assembly at -208 distal EBV genome region at 500 nM incubated for 2 hrs by CHIP assay
[20] = target: T1, CDK9/cyclin T1 (Homo sapiens); assay: Inhibition of CDK9/Cyclin T1 in human Mutu-3 cells assessed as effect on cp-pre-initiation complex assembly at +48 distal EBV genome region at 500 nM incubated for 2 hrs by CHIP assay
[21] = target: T1, CDK9/cyclin T1 (Homo sapiens); assay: Inhibition of CDK9/Cyclin T1 in human Mutu-3 cells assessed as effect on cp-pre-initiation complex assembly at +295 distal EBV genome region at 500 nM incubated for 2 hrs by CHIP assay
[22] = target: T1, CDK9/cyclin T1 (Homo sapiens); assay: Inhibition of CDK9/Cyclin T1 in human Mutu-3 cells assessed as effect on cp-pre-initiation complex assembly at +30896 distal EBV genome region at 500 nM incubated for 2 hrs by CHIP assay
[23] = target: T1, CDK9/cyclin T1 (Homo sapiens); assay: Inhibition of CDK9/Cyclin T1 in human Mutu-3 cells assessed as effect on cp-pre-initiation complex assembly at +38667 distal EBV genome region at 500 nM incubated for 2 hrs by CHIP assay
[24] = target: T1, CDK9/cyclin T1 (Homo sapiens); assay: Inhibition of CDK9/Cyclin T1 in human Mutu-3 cells assessed as effect on cp-pre-initiation complex assembly at +38828 distal EBV genome region at 500 nM incubated for 2 hrs by CHIP assay
[25] = target: T1, CDK9/cyclin T1 (Homo sapiens); assay: Inhibition of CDK9/Cyclin T1 in human HeLa cells stably transfected Flag-tagged CDK9 assessed as increase in fold change pTEFb/Brd4 complex at 1 mM by western analysis
[26] = target: T1, CDK9/cyclin T1 (Homo sapiens); assay: Inhibition of CDK9/Cyclin T1 in human Mutu-3 cells assessed as increase in fold change pTEFb/Brd4 complex
[27] = target: T1, CDK9/cyclin T1 (Homo sapiens); assay: Inhibition of CDK9/Cyclin T1 in human Mutu-3 cells assessed as reduction in BRD4 at -317 distal EBV genome region at 500 nM incubated for 2 hrs by CHIP assay
[28] = target: T1, CDK9/cyclin T1 (Homo sapiens); assay: Inhibition of CDK9/Cyclin T1 in human Mutu-3 cells assessed as reduction in BRD4 at +34 distal EBV genome region at 500 nM incubated for 2 hrs by CHIP assay
[29] = target: T1, CDK9/cyclin T1 (Homo sapiens); assay: Inhibition of CDK9/Cyclin T1 in human Mutu-3 cells assessed as reduction in BRD4 at +574 distal EBV genome region at 500 nM incubated for 2 hrs by CHIP assay
[30] = target: T1, CDK9/cyclin T1 (Homo sapiens); assay: Inhibition of CDK9/Cyclin T1 in human Mutu-3 cells assessed as reduction in BRD4 at +1564 distal EBV genome region at 500 nM incubated for 2 hrs by CHIP assay
[31] = target: T1, CDK9/cyclin T1 (Homo sapiens); assay: Inhibition of CDK9/Cyclin T1 in human Mutu-3 cells assessed as reduction in BRD4 at +2238 distal EBV genome region at 500 nM incubated for 2 hrs by CHIP assay
[32] = target: T1, CDK9/cyclin T1 (Homo sapiens); assay: Inhibition of CDK9/Cyclin T1 in human Mutu-3 cells assessed as reduction in H3 histone acetylation at -317 distal EBV genome region at 500 nM incubated for 2 hrs by CHIP assay
[33] = target: T1, CDK9/cyclin T1 (Homo sapiens); assay: Inhibition of CDK9/Cyclin T1 in human Mutu-3 cells assessed as reduction in H3 histone acetylation at +34 distal EBV genome region at 500 nM incubated for 2 hrs by CHIP assay
[34] = target: T1, CDK9/cyclin T1 (Homo sapiens); assay: Inhibition of CDK9/Cyclin T1 in human Mutu-3 cells assessed as reduction in H3 histone acetylation at +574 distal EBV genome region at 500 nM incubated for 2 hrs by CHIP assay
[35] = target: T1, CDK9/cyclin T1 (Homo sapiens); assay: Inhibition of CDK9/Cyclin T1 in human Mutu-3 cells assessed as reduction in H3 histone acetylation at +1564 distal EBV genome region at 500 nM incubated for 2 hrs by CHIP assay
[36] = target: T1, CDK9/cyclin T1 (Homo sapiens); assay: Inhibition of CDK9/Cyclin T1 in human Mutu-3 cells assessed as reduction in H3 histone acetylation at +2238 distal EBV genome region at 500 nM incubated for 2 hrs by CHIP assay
[37] = target: T1, CDK9/cyclin T1 (Homo sapiens); assay: Inhibition of CDK9/Cyclin T1 in human Mutu-3 cells assessed as reduction in H4 histone acetylation at -317 distal EBV genome region at 500 nM incubated for 2 hrs by CHIP assay
[38] = target: T1, CDK9/cyclin T1 (Homo sapiens); assay: Inhibition of CDK9/Cyclin T1 in human Mutu-3 cells assessed as reduction in H4 histone acetylation at +34 distal EBV genome region at 500 nM incubated for 2 hrs by CHIP assay
[39] = target: T1, CDK9/cyclin T1 (Homo sapiens); assay: Inhibition of CDK9/Cyclin T1 in human Mutu-3 cells assessed as reduction in H4 histone acetylation at +574 distal EBV genome region at 500 nM incubated for 2 hrs by CHIP assay
[40] = target: T1, CDK9/cyclin T1 (Homo sapiens); assay: Inhibition of CDK9/Cyclin T1 in human Mutu-3 cells assessed as reduction in H4 histone acetylation at +1564 distal EBV genome region at 500 nM incubated for 2 hrs by CHIP assay
[41] = target: T1, CDK9/cyclin T1 (Homo sapiens); assay: Inhibition of CDK9/Cyclin T1 in human Mutu-3 cells assessed as reduction in H4 histone acetylation at +2238 distal EBV genome region at 500 nM incubated for 2 hrs by CHIP assay

OC[C@H]1O[C@@H](n2cnc3cc(Cl)c(Cl)cc32)[C@H](O)[C@@H]1O
inhibition [1]: Active
inhibition [2]: Active
inhibition [3]: inactive
inhibition [4]: Active
inhibition [5]: Active
inhibition [6]: Active
inhibition [7]: Active
inhibition [8]: Active
inhibition [9]: Active
inhibition [10]: Active
inhibition [11]: Active
inhibition [12]: Active
inhibition [13]: Active
inhibition [14]: Active
inhibition [15]: Active
inhibition [16]: Active
inhibition [17]: Active
inhibition [18]: Active
inhibition [19]: inactive
inhibition [20]: inactive
inhibition [21]: inactive
inhibition [22]: inactive
inhibition [23]: inactive
inhibition [24]: inactive
fold change (FC) [25]: 2
fold change (FC) [26]: 2
inhibition [27]: Active
inhibition [28]: Active
inhibition [29]: Active
inhibition [30]: Active
inhibition [31]: Active
inhibition [32]: Active
inhibition [33]: Active
inhibition [34]: Active
inhibition [35]: Active
inhibition [36]: Active
inhibition [37]: Active
inhibition [38]: Active
inhibition [39]: Active
inhibition [40]: Active
inhibition [41]: Active
